The source of these data is ChEMBL document CHEMBL1275544, “Effect of therapeutic chemical agents in vitro and on experimental meningoencephalitis due to Naegleria fowleri” (Antimicrob Agents Chemother, 2008).

For series [1], the system named is Naegleria fowleri. The experiment in a line: Antiparasitic activity against Naegleria fowleri ATCC 30215 trophozoites assessed as inhibition of amoeba proliferation at 0.39 ug/ml on day 2. The following applies: ATCC 30215, 48 h. The format is functional. The method, boiled down:
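Viable amoebae counted by hemacytometer with trypan blue on day 2, with light-microscope morphology. Triplicate wells, at least three repeats.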

Series [2] has as its system Naegleria fowleri. Nature of the series: Antiparasitic activity against Naegleria fowleri ATCC 30215 trophozoites after 6 days. It is filed as functional. Conditions: ATCC 30215, 144 h, read-out: MIC100.
For series [3], the system named is Naegleria fowleri. The experiment in a line: Antiparasitic activity against Naegleria fowleri ATCC 30215 trophozoites after 2 days. It is filed as functional. Conditions: ATCC 30215, 48 h, read-out: MIC100.
In series [4] the test system is Naegleria fowleri. The experiment in a line: Antiparasitic activity against Naegleria fowleri ATCC 30215 trophozoites after 4 days. It is filed as functional. Conditions: ATCC 30215, 96 h, read-out: MIC100.
Series [5] relates to Naegleria fowleri. Nature of the series: Antiparasitic activity against Naegleria fowleri ATCC 30215 trophozoites at 25 ug/ml on day 6 by LDH release assay. It is filed as functional. The method, boiled down:
(§1)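 Supernatant sampled on days 2, 4, 6, mixed with CytoTox96 reagent for 30 min at room temperature, stopped, A490 read. Cytotoxicity % = (sample − spontaneous)/(maximum − spontaneous) ×100. Means ± SE of three experiments in triplicate.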

The test system of series [6] is Naegleria fowleri. The experiment in a line: Antiparasitic activity against Naegleria fowleri ATCC 30215 trophozoites at >1.56 ug/ml on day 4 by LDH release assay. It is filed as functional. The method, boiled down: as §1
(In general: Release of lactate dehydrogenase indicates damage to the cell membrane.)

Series [7] relates to Mus musculus. Nature of the series: Blood urea nitrogen level in BALB/c mouse serum at 5 mg/kg, ip. The format is ADME, organism-based. Conditions: in vivo. On the set-up: dose 5 mg/kg, route intraperitoneal. In short, it runs like this: (§2)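 Renal toxicity check: BALB/c mice given drug i.p. at 5, 10, 20 or 50 mg/kg (saline vehicle), or saline as negative control. Blood collected once daily for 3 days. Serum blood urea nitrogen measured on a clinical chemical analyzer.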

In series [8] the test system is Mus musculus. Nature of the series: Blood urea nitrogen level in BALB/c mouse serum at 10 mg/kg, ip. The format is ADME, organism-based. Further details: dose 10 mg/kg, route intraperitoneal. Conditions: in vivo. The method, boiled down: as §2
Series [9] relates to Mus musculus. Nature of the series: Blood urea nitrogen level in BALB/c mouse serum at 20 mg/kg, ip. It is filed as ADME, organism-based. Further details: dose 20 mg/kg, route intraperitoneal. Conditions: in vivo. The method, boiled down: as §2
Series [10] relates to Naegleria fowleri. Nature of the series: Antiparasitic activity against Naegleria fowleri ATCC 30215 trophozoites infected in BALB/c mouse assessed as mouse survival at 10 mg/kg, ip administered on days 3, 7 and 11 postinfection. It is filed as functional, ATCC30215. The following applies: route intraperitoneal. The method, boiled down: (§3)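 Female BALB/c mice, 7 weeks old, were infected intranasally under secobarbital anaesthesia with 10^4 trophozoites grown 3 days in Nelson's medium at 37°C. Drug was dissolved in saline and given as 100 µl intraperitoneally, starting day 3; controls received saline; 20 mice per group. Deaths were recorded daily for 1 month and mean time to death computed per group. Cause of death was confirmed by brain-tissue culture.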

The test system of series [11] is Naegleria fowleri. The experiment in a line: Antiparasitic activity against Naegleria fowleri ATCC 30215 trophozoites infected in BALB/c mouse assessed as mean time to death at 10 mg/kg, ip administered on days 3, 7 and 11 postinfection. The format is functional, ATCC30215. Conditions: route intraperitoneal. The method, boiled down: as §3
Series [12] deals with Naegleria fowleri. Nature of the series: Antiparasitic activity against Naegleria fowleri ATCC 30215 trophozoites at 100 ug/ml on day 4 by LDH release assay. It is filed as functional. In short, it runs like this: as §1
Series [13] has as its system Mus musculus. The experiment in a line: Blood urea nitrogen level in BALB/c mouse serum at 50 mg/kg, ip. It is filed as ADME, organism-based. Further details: dose 50 mg/kg, route intraperitoneal. The following applies: in vivo. The method, boiled down:
as §2

Series [14] is described as follows: Hepatotoxicity in BALB/c mouse hepatocytes assessed as change in cell morphology at 20 mg/kg, ip by histopathological analysis. It is filed as toxicity, organism-based, Hepatocyte. Further details: dose 20 mg/kg, route intraperitoneal. The method, boiled down:
(§4)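 Toxicity histology: BALB/c mice dosed i.p. at 20 mg/kg in saline. Liver and kidney fixed in 10% neutral buffered formalin, paraffin-embedded, H&E-stained, and complete cross-sections examined by light microscopy (×100, ×400) for hepatocyte and renal cortical tubule size and shape.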

The subject of series [15] is Mus musculus. The experiment in a line: Renal toxicity in BALB/c mouse assessed as degeneration of renal tubules at 20 mg/kg, ip by histopathological analysis. It is filed as organism-based. On the set-up: dose 20 mg/kg, route intraperitoneal. Conditions: in vivo.
The test system of series [16] is Mus musculus. Nature of the series: Renal toxicity in BALB/c mouse assessed as necrosis in kidney cortex at 20 mg/kg, ip by histopathological analysis. It is filed as organism-based. Further details: dose 20 mg/kg, route intraperitoneal. Conditions: in vivo.
Series [17] deals with Mus musculus. Nature of the series: Renal toxicity in BALB/c mouse assessed as change in renal cortical tubule morphology at 20 mg/kg, ip by histopathological analysis. It is filed as organism-based. Further details: dose 20 mg/kg, route intraperitoneal. Conditions: in vivo. In short, it runs like this: as §4
Series [18] relates to Naegleria fowleri. The experiment in a line: Antiparasitic activity against Naegleria fowleri ATCC 30215 trophozoites infected in BALB/c mouse assessed as mouse survival at 20 mg/kg, ip administered on days 3 and 7 postinfection. The format is functional, ATCC30215. The following applies: route intraperitoneal. The method, boiled down: as §3
Series [19] deals with Naegleria fowleri. The experiment in a line: Antiparasitic activity against Naegleria fowleri ATCC 30215 trophozoites infected in BALB/c mouse assessed as mouse survival at 20 mg/kg, ip administered on days 3, 7 and 11 postinfection. The following applies: route intraperitoneal. The format is functional, ATCC30215. In short, it runs like this:
as §3

In series [20] the test system is Naegleria fowleri. Nature of the series: Antiparasitic activity against Naegleria fowleri ATCC 30215 trophozoites infected in BALB/c mouse assessed as mean time to death at 20 mg/kg, ip administered on days 3, 7 and 11 postinfection. It is filed as functional, ATCC30215. Conditions: route intraperitoneal. The method, boiled down:
as §3

Series [21] has as its system Naegleria fowleri. Nature of the series: Antiparasitic activity against Naegleria fowleri ATCC 30215 trophozoites infected in BALB/c mouse brain by histopathology analysis. Conditions: ATCC30215. The format is functional, organism-based. In short, it runs like this:
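Female BALB/c mice, 7 weeks old, infected intranasally under secobarbital with 10^4 trophozoites grown 3 days in Nelson's medium at 37°C. Drugs given i.p. in saline on days 3, 7, 11. Brains of dead mice or mice surviving 1 month fixed in 10% neutral buffered formalin, paraffin-embedded, H&E-stained and examined by light microscopy. 20 mice/group.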

The subject of series [22] is Naegleria fowleri. Nature of the series: Antiparasitic activity against Naegleria fowleri ATCC 30215 trophozoites at 50 ug/ml on day 6 by LDH release assay. It is filed as functional. The method, boiled down:
as §1

Series [23] relates to Naegleria fowleri. The experiment in a line: Antiparasitic activity against Naegleria fowleri ATCC 30215 trophozoites at 1.56 ug/ml on day 2 by LDH release assay. It is filed as functional. In short, it runs like this:
as §1

The subject of series [24] is Naegleria fowleri. The experiment in a line: Antiparasitic activity against Naegleria fowleri ATCC 30215 trophozoites at 3.125 ug/ml on day 2 by LDH release assay. It is filed as functional. In short, it runs like this:
as §1

Series [25] has as its system Naegleria fowleri. The experiment in a line: Antiparasitic activity against Naegleria fowleri ATCC 30215 trophozoites at 6.25 ug/ml on day 2 by LDH release assay. The format is functional. The method, boiled down: as §1
Series [26] deals with Naegleria fowleri. The experiment in a line: Antiparasitic activity against Naegleria fowleri ATCC 30215 trophozoites at 12.5 ug/ml on day 2 by LDH release assay. The format is functional. The method, boiled down:
as §1

Series [27] has as its system Naegleria fowleri. The experiment in a line: Antiparasitic activity against Naegleria fowleri ATCC 30215 trophozoites at 25 ug/ml on day 2 by LDH release assay. It is filed as functional. The method, boiled down: as §1
In series [28] the test system is Naegleria fowleri. The experiment in a line: Antiparasitic activity against Naegleria fowleri ATCC 30215 trophozoites at 50 ug/ml on day 2 by LDH release assay. It is filed as functional. In short, it runs like this: as §1
Series [29] concerns Naegleria fowleri. The experiment in a line: Antiparasitic activity against Naegleria fowleri ATCC 30215 trophozoites at 100 ug/ml on day 2 by LDH release assay. It is filed as functional. The method, boiled down: as §1

Molecules are shown by their SMILES. Values after ≈ are worked out from the molar mass of the structure shown. Active and inactive are the calls of the source. The rule behind the calls is not given here. Bounds are passed on as bounds.

As usually defined, the inhibition is the drop in the measured response relative to a control, in per cent.

`C[C@@H]1[C@H](O)[C@@H](C)/C=C/C=C/C=C/C=C/C=C/C=C/C=C/[C@H](O[C@@H]2O[C@H](C)[C@@H](O)[C@H](N)[C@@H]2O)C[C@@H]2O[C@](O)(C[C@@H](O)C[C@@H](O)[C@H](O)CC[C@@H](O)C[C@@H](O)CC(=O)O[C@H]1C)C[C@H](O)[C@H]2C(=O)O` [AMPHOTERICIN B]: the inhibition at 0.39 µg/mL with Naegleria fowleri [1] worked out at 100%. Besides, the MIC in the series with Naegleria fowleri [2], in the series on Naegleria fowleri [3] and in the series on Naegleria fowleri [4] was 0.78 µg/mL (≈ 0.844 µM) each time. Further, the Activity is 99.5% in the series on Naegleria fowleri [5]; greater than 50% in the series with Naegleria fowleri [6]; 27.4 mg/dL with Mus musculus [7]; 38.6 mg/dL in the series on Mus musculus [8]; 44.1 mg/dL in the series with Mus musculus [9]; 40% in the series with Naegleria fowleri [10]. In the series on Naegleria fowleri [11], the Time worked out at 17.3 days.

In the case of `CN(C)CCCN1c2ccccc2Sc2ccc(Cl)cc21` [CHLORPROMAZINE], the MIC in the series on Naegleria fowleri [2], in the series on Naegleria fowleri [3] and with Naegleria fowleri [4] was 12.5 µg/mL (≈ 39.2 µM) each time. The Activity is 64.4% in the series with Naegleria fowleri [5]; 69.1% in the series with Naegleria fowleri [12]; 36.3 mg/dL in the series on Mus musculus [8]; 38.4 mg/dL in the series with Mus musculus [9]; 57.5 mg/dL with Mus musculus [13]; “Non-toxic” in series [14]. Also, the Activity entry was “Non-toxic” with Mus musculus [15]; “Non-toxic” in the series on Mus musculus [16]; “Non-toxic” with Mus musculus [17]; 35% with Naegleria fowleri [18]; 75% in the series with Naegleria fowleri [19]. In addition, the Time in the series with Naegleria fowleri [20] stood at 17.2 days. Further, the result in the series on Naegleria fowleri [21] was Active.

For `CCCCCCCCCCCCCCCCOP(=O)([O-])OCC[N+](C)(C)C` [MILTEFOSINE], the MIC with Naegleria fowleri [2], in the series with Naegleria fowleri [3] and in the series with Naegleria fowleri [4] was 25 µg/mL (≈ 61.3 µM) each time. Besides, the Activity with Naegleria fowleri [22] is reported as 79.3%; in the series with Naegleria fowleri [23], less than 30%; in the series with Naegleria fowleri [24] it was less than 30%; in the series on Naegleria fowleri [25] it was less than 30%; with Naegleria fowleri [26], less than 30%; with Naegleria fowleri [27], less than 30%. Also, the Activity was less than 30% in the series on Naegleria fowleri [28]; less than 30% with Naegleria fowleri [29]; 29.6 mg/dL in the series with Mus musculus [8]; 34.6 mg/dL with Mus musculus [9]; 82.4 mg/dL with Mus musculus [13]; 20% in the series on Naegleria fowleri [18]. For the same molecule, the Activity with Naegleria fowleri [19] was 55%.
